According to ChEMBL document CHEMBL2331272, “Bromotyrosine alkaloids from the Australian marine sponge Pseudoceratina verrucosa” (J Nat Prod, 2013):

Experiments:
NFF [1] = test: Cytotoxicity against human NFF cells assessed as inhibition of cell viability after 72 hrs by alamar blue assay; assay type: functional, cell-based
Method in brief: (§1)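 NFF fibroblasts grown in DMEM with 10% FBS and penicillin/streptomycin, 37 °C, 5% CO2; 1000 cells/well seeded and adhered overnight. Compounds tested in ten-point series, final 100 μM to 3 nM, 1% DMSO, triplicate wells; 72 h incubation. Readout by Alamar blue (10% final), ex 535/em 590 nm. IC50 by nonlinear regression; IC50 or % inhibition at 100 μM as mean SD, two independent experiments.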

PC-3 [2] = test: Cytotoxicity against human PC3 cells assessed as inhibition of cell viability after 72 hrs by alamar blue assay; assay type: functional, cell-based; conditions: PC-3, 72 h
Method in brief: (§2)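 HeLa and PC3 cells grown in RPMI with 10% FBS and penicillin/streptomycin, 37 °C, 5% CO2; 1000 cells/well adhered overnight. Ten-point dilutions, final 100 μM to 3 nM, 1% DMSO, triplicate; 72 h exposure. Alamar blue added (10% final), fluorescence ex 535/em 590 nm. IC50 by nonlinear regression; IC50 or % inhibition at 100 μM as mean SD of two independent experiments.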

HeLa [3] = test: Cytotoxicity against human HeLa cells assessed as inhibition of cell viability after 72 hrs by alamar blue assay; assay type: functional, cell-based; method in brief: as §2
PC-3 [4] = test: Cytotoxicity against human PC3 cells assessed as inhibition of cell viability at 100 uM after 72 hrs by alamar blue assay; assay type: functional; conditions: PC-3, 72 h; method in brief: as §2
NFF [5] = test: Cytotoxicity against human NFF cells assessed as inhibition of cell viability at 100 uM after 72 hrs by alamar blue assay; assay type: functional; method in brief: as §1
HeLa [6] = test: Cytotoxicity against human HeLa cells assessed as inhibition of cell viability at 100 uM after 72 hrs by alamar blue assay; assay type: functional; method in brief: as §2

SMILES	IC50 (NFF [1])	IC50 (PC-3 [2])	IC50 (HeLa [3])	inhibition at 100 µM (PC-3 [4])	inhibition at 100 µM (NFF [5])	inhibition at 100 µM (HeLa [6])
COc1ccc(C/C(=N\O)C(=O)NC[C@@H](O)c2cc(Br)c(OCCCN(C)C)c(Br)c2)cc1Br	16 µM	4.9 µM	19 µM	–	–	–
CN(C)CCCOc1c(Br)cc([C@H]2CNC(=O)O2)cc1Br	–	–	–	35%	29%	44%
COC1=C(Br)[C@H](O)[C@@]2(C=C1Br)CC(C(=O)NCCCc1cnc(N)[nH]1)=NO2 [AEROPHOBIN 2]	–	–	–	66%	25%	20%
COC1=C(Br)[C@H](O)[C@@]2(C=C1Br)CC(C(=O)NCC(O)c1cc(Br)c(OC[C@H]3CNC(=O)O3)c(Br)c1)=NO2 (stereo not given in full) [FOSTULARIN 2]	–	–	40 µM	73%	68%	–
COC1=C(Br)[C@H](O)[C@@]2(C=C1Br)CC(C(=O)NCC(O)c1cc(Br)c(OC[C@H](O)CNC(=O)C3=NO[C@]4(C=C(Br)C(OC)=C(Br)[C@@H]4O)C3)c(Br)c1)=NO2 (stereo not given in full) [FOSTULARIN 3]	–	–	–	60%	48%	46%
